pIC50: −log10 of the molar value. Values after ≈ are worked out from the molar mass of the structure shown. Active and inactive are the calls of the source.
Experiments:
[1] = Water solubility of the compound; insoluble; assay type: ADME; settings: buffer
L1210 = experiment: In vitro cytotoxic activity against murine L1210 leukemia cells.; assay type: functional, cell-based, Mus musculus
Method in brief: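 Murine L1210 leukemia cells grown in RPMI 1640 with 10% heat-inactivated horse serum at 37 °C, 5% CO2, used within 40 passages (doubling time 8-10 h). Exponentially growing cells (1.5 × 10^5/well) exposed to a concentration range for 48 h, then counted electronically.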

DNA topoisomerase II [2] = target: T1, DNA topoisomerase II (Homo sapiens, UniProt P11388+Q02880); experiment: Concentration of compound at which inhibitory activity detected against DNA topoisomerase II; assay type: protein assay, Drosophila melanogaster
Mus musculus [3] = experiment: Compound was tested in vivo for inhibition of P388 murine leukemia cells after iv / ip administration at 40 mg/ kg; NA indicates inactive; assay type: functional, organism-based; parameters: dose 40 mg/ kg
Method in brief: (§1)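 P388 leukemia cells (10^6/mouse) implanted iv in CDF1 mice (>18 g) on day 0. After randomization, single ip dose on day 1 from the series 2.5, 10, 40, 160 mg/kg. Daily clinical checks and death recorded, weights on days 1, 4, 8. Activity scored as median survival treated/control ×100 (T/C, %), with 125–175% as minimum activity (NCI criteria).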

[4] = Water solubility of the compound; assay type: ADME; settings: for solubility: water, read-out: S; for S: buffer
Mus musculus [5] = experiment: compound was tested in vivo for inhibition of P388 murine leukemia cells after iv / ip administration at 40 mg/ kg; NA indicates inactive; assay type: functional, organism-based; parameters: dose 40 mg/ kg; method in brief: as §1
[6] = in vitro inhibitory activity against tubulin polymerization.; parameters: species or system Ovis aries
Mus musculus [7] = experiment: compound was tested in vivo for inhibition of P388 murine leukemia cells after iv / ip administration.; assay type: functional
Method in brief: (§2)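 CDF1 mice over 18 g implanted iv with 10^6 P388 leukemia cells on day 0 and randomized. Single ip dose on day 1, chosen from 2.5, 10, 40 or 160 mg/kg. Survival and clinical signs followed daily; weights taken days 1, 4 and 8. T/C% is median survival of treated over control × 100; 125-175% is the minimum activity level.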

Mus musculus [8] = experiment: percent T / C values ([…] / control) against P388 murine leukemia cells at 40 mg/kg dose; assay type: functional; method in brief: as §2
DNA topoisomerase II [9] = target: T1, DNA topoisomerase II; experiment: In vitro inhibitory activity against DNA topoisomerase II; assay type: protein assay, Drosophila melanogaster
Mus musculus [10] = experiment: percent T / C values ([…] / control) against P388 murine leukemia cells at 160 mg/kg dose; assay type: functional; method in brief: as §2
[11] = Mus musculus, P388, read-out: ED50

SMILES	pIC50 (L1210; Mus musculus, L1210)	EC50 (DNA topoisomerase II [2]) [µM]	solubility [4] [mg/mL]	pIC50 [6]	further results
COc1cc([C@@H]2c3cc4c(cc3[C@@H](OC3CC(N5CCOCC5)C5OC(C)OCC5O3)[C@H]3COC(=O)[C@H]23)OCO4)cc(OC)c1O (stereo partly specified)	< 6.00	> 1	–	–	S [1]: Insoluble; ED50 (Mus musculus [3]): inactive
COc1cc([C@@H]2c3cc4c(cc3[C@@H](OC3CC(N)C(O)C(C)O3)[C@H]3COC(=O)[C@H]23)OCO4)cc(OC)c1O (stereo partly specified)	4.92	5.6	13 (≈ 24.5 mM)	< 5.00	ED50 (Mus musculus [5]): inactive
COc1cc([C@@H]2c3cc4c(cc3CC3COC(=O)[C@@H]32)OCO4)cc(OC)c1O (stereo partly specified)	–	–	–	4.89	–
COc1cc([C@@H]2c3cc4c(cc3[C@H](O)[C@H]3COC(=O)[C@H]23)OCO4)cc(OC)c1OC [PODOFILOX]	–	–	–	5.52	–
COc1cc([C@@H]2c3cc4c(cc3[C@@H](O[C@@H]3CC(N)C5OC(C)OCC5O3)[C@H]3COC(=O)[C@H]23)OCO4)cc(OC)c1O (stereo partly specified)	5.89	> 100	10 (≈ 17.5 mM)	< 4.30	ED50 (Mus musculus [5]): inactive
COc1cc([C@@H]2c3cc4c(cc3[C@@H](OC3CC(N)C5OC(C)OCC5O3)[C@H]3COC(=O)[C@H]23)OCO4)cc(OC)c1O (stereo in doubt; 27)	–	> 100	–	< 4.30	S [4]: 9 mg/mL; pIC50 (L1210; l1210): 7.15; ED50 (Mus musculus [7]): 1.7 mg/kg; T/C max (Mus musculus [8]): 193%
COc1cc([C@@H]2c3cc4c(cc3[C@@H](OC3CC(N(C)C)C5OC(C)OCC5O3)[C@H]3COC(=O)[C@H]23)OCO4)cc(OC)c1O (stereo in doubt; 29)	7.05	> 100	26 (≈ 43.4 mM)	< 4.30	ED50 (Mus musculus [7]): 5 mg/kg; T/C max (Mus musculus [8]; 40 mg/kg): 257%
COc1cc([C@@H]2c3cc4c(cc3C(OC3OC5COC(C)OC5C(O)C3N(C)C)C3COC(=O)[C@@H]32)OCO4)cc(OC)c1O (stereo partly specified)	–	–	15 (≈ 24.4 mM)	–	EC50 (DNA topoisomerase II [9]): 56 µM
COc1cc([C@@H]2c3cc4c(cc3[C@@H](OC3CC(N(C)C)C5OC(C)OCC5O3)[C@H]3COC(=O)[C@H]23)OCO4)cc(OC)c1O (stereo in doubt; 28)	–	> 100	–	–	S [4]: 24 mg/mL; pIC50 (L1210; l1210): 6.96; ED50 (Mus musculus [7]): 1.7 mg/kg; T/C max (Mus musculus [8]; 40 mg/kg): 243%
COc1cc([C@@H]2c3cc4c(cc3[C@@H](OC3CC(NCCN)C5OC(C)OCC5O3)[C@H]3COC(=O)[C@H]23)OCO4)cc(OC)c1O (stereo partly specified)	5.77	> 100	40 (≈ 65.1 mM)	< 5.00	ED50 (Mus musculus [5]): inactive
COc1cc([C@@H]2c3cc4c(cc3[C@@H](O[C@@H]3O[C@@H]5CO[C@@H](C)O[C@H]5[C@H](O)[C@H]3O)[C@H]3COC(=O)[C@H]23)OCO4)cc(OC)c1O [ETOPOSIDE]	6.70	–	–	–	T/C max (Mus musculus [10]): 242%; S [4]: 0.01 mg/mL; ED50 (Mus musculus [7]; [11]): 5 mg/kg
COc1cc([C@@H]2c3cc4c(cc3[C@@H](OC3CC(N)C5OC(C)OCC5O3)[C@H]3COC(=O)[C@H]23)OCO4)cc(OC)c1O (stereo in doubt; 17)	–	> 100	11 (≈ 19.2 mM)	< 5.00	T/C max (Mus musculus [10]): 300%; pIC50 (L1210; l1210): 6.64; ED50 (Mus musculus [7]): 5 mg/kg
COc1cc([C@@H]2c3cc4c(cc3[C@@H](OC3CC(N)C(O)C(CN)O3)[C@H]3COC(=O)[C@H]23)OCO4)cc(OC)c1O (stereo partly specified)	6.68	> 100	42 (≈ 77.1 mM)	4.96	ED50 (Mus musculus [5]): inactive
COc1cc([C@@H]2c3cc4c(cc3[C@@H](OC3CC(NCC#N)C5OC(C)OCC5O3)[C@H]3COC(=O)[C@H]23)OCO4)cc(OC)c1O (stereo partly specified)	5.70	> 1	–	< 4.00	T/C max (Mus musculus [10]): 186%; S [1]: Insoluble; ED50 (Mus musculus [7]; [11]): 20 mg/kg

— ChEMBL document CHEMBL1131312 (J Med Chem, 1998)
